{
  "source": "ChEMBL document CHEMBL5674883",
  "about": "“The Heterochromatin Landscape in Migrating Cells and the Importance of H3K27me3 for Associated Transcriptome Alterations” (Cells, 2018)",
  "format_in_all_cases": "cell-based",
  "key": {"[1]": {"target": "T1, RNA polymerase II (Mus musculus) (UniProt P08775+Q8CFI7+P97760+A0A3Q4L2S8+Q80UW8+P61219+P62488+Q923G2+P60898+O08740+Q63871+P62876)", "assay": "Inhibition of RNA polymerase II in mouse B16-F1 migrating cells assessed as fold change in Acbd6-RNA stability at 0.1 mM measured by […] analysis relative to control cells"}, "[2]": {"target": "T1, RNA polymerase II (Mus musculus)", "assay": "Inhibition of RNA polymerase II in mouse B16-F1 migrating cells assessed as fold change in Ndrg1-RNA stability at 0.1 mM measured by ChIP-seq analysis relative to control cells"}, "[3]": {"target": "T1, RNA polymerase II (Mus musculus)", "assay": "Inhibition of RNA polymerase II in mouse B16-F1 migrating cells assessed as fold change in Repin1-RNA stability at 0.1 mM measured by […] analysis relative to control cells"}, "[4]": {"target": "T1, RNA polymerase II (Mus musculus)", "assay": "Inhibition of RNA polymerase II in mouse B16-F1 migrating cells assessed as fold change in Dock10-RNA stability at 0.1 mM measured by ChIP-seq analysis relative to control cells"}, "[5]": {"target": "T1, RNA polymerase II (Mus musculus)", "assay": "Inhibition of RNA polymerase II in mouse B16-F1 migrating cells assessed as fold change in Nelfe-RNA stability at 0.1 mM measured by ChIP-seq analysis relative to control cells"}, "[6]": {"target": "T1, RNA polymerase II (Mus musculus)", "assay": "Inhibition of RNA polymerase II in mouse B16-F1 migrating cells assessed as fold change in Eif2s3x-RNA stability at 0.1 mM measured by […] analysis relative to control cells", "summary_of_the_method": "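Mouse B16-F1 melanoma cells grown to confluence on fibronectin in DMEM/10% FCS at 37 °C, 7% CO2. Migration induced by multiple scratches and 3 h incubation; unscratched controls. DRB 0.1 mM added 3 h before lysis. RNA from poly A-selected mRNA was sequenced (RNA-seq, three replicates per DRB group). Fold change computed for DRB-treated migrating vs DRB-treated control cells; cutoffs fold change >1.3, FDR <0.05.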"}, "[7]": {"target": "T1, RNA polymerase II (Mus musculus)", "assay": "Inhibition of RNA polymerase II in mouse B16-F1 migrating cells assessed as fold change in Bpnt1-RNA stability at 0.1 mM measured by […] analysis relative to control cells"}, "[8]": {"target": "T1, RNA polymerase II (Mus musculus)", "assay": "Inhibition of RNA polymerase II in mouse B16-F1 migrating cells assessed as fold change in Samd14-RNA stability at 0.1 mM measured by […] analysis relative to control cells"}, "[9]": {"target": "T1, RNA polymerase II (Mus musculus)", "assay": "Inhibition of RNA polymerase II in mouse B16-F1 migrating cells assessed as fold change in Psip1-RNA stability at 0.1 mM measured by […] analysis relative to control cells"}, "[10]": {"target": "T1, RNA polymerase II (Mus musculus)", "assay": "Inhibition of RNA polymerase II in mouse B16-F1 migrating cells assessed as fold change in Ikzf4-RNA stability at 0.1 mM measured by ChIP-seq analysis relative to control cells"}, "[11]": {"target": "Histone-lysine N-methyltransferase EZH2 (Mus musculus) (UniProt Q61188)", "sequence (Q61188 whole entry)": "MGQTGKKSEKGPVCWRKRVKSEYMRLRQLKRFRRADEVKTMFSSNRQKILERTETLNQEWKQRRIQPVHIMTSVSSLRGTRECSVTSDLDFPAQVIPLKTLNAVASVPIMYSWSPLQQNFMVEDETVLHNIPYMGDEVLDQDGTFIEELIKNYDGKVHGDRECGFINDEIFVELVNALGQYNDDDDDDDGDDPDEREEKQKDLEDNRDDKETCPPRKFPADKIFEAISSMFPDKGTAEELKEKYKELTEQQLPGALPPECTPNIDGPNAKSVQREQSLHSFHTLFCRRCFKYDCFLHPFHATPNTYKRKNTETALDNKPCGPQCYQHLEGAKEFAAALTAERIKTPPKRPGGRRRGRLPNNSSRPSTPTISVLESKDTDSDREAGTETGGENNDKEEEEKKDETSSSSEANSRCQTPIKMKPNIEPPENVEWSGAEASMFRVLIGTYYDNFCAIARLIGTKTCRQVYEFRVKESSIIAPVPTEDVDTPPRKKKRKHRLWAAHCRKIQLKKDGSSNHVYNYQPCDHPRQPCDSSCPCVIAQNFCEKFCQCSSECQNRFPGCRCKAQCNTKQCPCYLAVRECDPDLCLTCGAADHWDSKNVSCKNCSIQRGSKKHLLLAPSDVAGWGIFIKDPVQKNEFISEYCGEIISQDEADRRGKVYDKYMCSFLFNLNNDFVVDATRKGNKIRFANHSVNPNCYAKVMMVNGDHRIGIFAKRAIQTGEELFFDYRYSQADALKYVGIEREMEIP", "assay": "Inhibition of EZH2 in mouse B16-F1 migrating cells assessed as fold change in H3K27me3-independent regulated Ahnak-mRNA expression at 3 uM measured by […] analysis relative to control cells", "summary_of_the_method": "(§1)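 Confluent B16-F1 cells on fibronectin-coated plates were scratched at multiple sites, washed once with DMEM and left to migrate 3 h in growth medium (37 °C, 7% CO2); unscratched cells served as control. GSK343 (3 µM) was added 3 h before lysis. Poly A mRNA was sequenced (RNA-seq), with 5 replicates for untreated and 3 for treated cells. Differential expression was called by linear model with batch correction, at FDR <0.05 and fold change ≥1.3.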"}, "[12]": {"target": "Histone-lysine N-methyltransferase EZH2 (Mus musculus) (UniProt Q61188)", "assay": "Inhibition of EZH2 in mouse B16-F1 migrating cells assessed as fold change in H3K27me3-buffered regulated Slc26a2-mRNA expression at 3 uM measured by […] analysis relative to control cells", "summary_of_the_method": "as §1"}, "[13]": {"target": "Histone-lysine N-methyltransferase EZH2 (Mus musculus) (UniProt Q61188)", "assay": "Inhibition of EZH2 in mouse B16-F1 migrating cells assessed as fold change in H3K27me3-independent regulated Dlx6-mRNA expression at 3 uM measured by […] analysis relative to control cells", "summary_of_the_method": "as §1"}, "[14]": {"target": "Histone-lysine N-methyltransferase EZH2 (Mus musculus) (UniProt Q61188)", "assay": "Inhibition of EZH2 in mouse B16-F1 migrating cells assessed as fold change in H3K27me3-independent regulated Klf15-mRNA expression at 3 uM measured by […] analysis relative to control cells", "summary_of_the_method": "as §1"}, "[15]": {"target": "Histone-lysine N-methyltransferase EZH2 (Mus musculus) (UniProt Q61188)", "assay": "Inhibition of EZH2 in mouse B16-F1 migrating cells assessed as fold change in H3K27me3-buffered regulated Rbl1-mRNA expression at 3 uM measured by […] analysis relative to control cells", "summary_of_the_method": "(§2)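 Confluent B16-F1 cells on fibronectin-coated plates, cultured at 37 °C and 7% CO2, were scratched at multiple sites to induce migration. They were then held 3 h in growth medium containing 3 µM GSK343, with the inhibitor added 3 h before lysis. Unscratched cells served as controls. Poly A mRNA was analysed by RNA-seq (n=3 GSK343, n=5 controls). Linear models removed batch effects, and buffered genes were those altered only under GSK343 (FDR <0.05, fold change >1.3).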"}, "[16]": {"target": "Histone-lysine N-methyltransferase EZH2 (Mus musculus) (UniProt Q61188)", "assay": "Inhibition of EZH2 in mouse B16-F1 migrating cells assessed as fold change in H3K27me3-buffered regulated Ttc14-mRNA expression at 3 uM measured by ChIP-seq analysis relative to control cells", "summary_of_the_method": "as §1"}, "[17]": {"target": "Histone-lysine N-methyltransferase EZH2 (Mus musculus) (UniProt Q61188)", "assay": "Inhibition of EZH2 in mouse B16-F1 migrating cells assessed as fold change in H3K27me3-buffered regulated 1810058I24Rik-mRNA expression at 3 uM measured by ChIP-seq analysis relative to control cells", "summary_of_the_method": "as §2"}, "[18]": {"target": "Histone-lysine N-methyltransferase EZH2 (Mus musculus) (UniProt Q61188)", "assay": "Inhibition of EZH2 in mouse B16-F1 migrating cells assessed as fold change in H3K27me3-buffered regulated A130010J15Rik-mRNA expression at 3 uM measured by […] analysis relative to control cells", "summary_of_the_method": "as §2"}, "[19]": {"target": "Histone-lysine N-methyltransferase EZH2 (Mus musculus) (UniProt Q61188)", "assay": "Inhibition of EZH2 in mouse B16-F1 migrating cells assessed as fold change in H3K27me3-buffered regulated Irf1-mRNA expression at 3 uM measured by […] analysis relative to control cells", "summary_of_the_method": "as §2"}, "[20]": {"target": "Histone-lysine N-methyltransferase EZH2 (Mus musculus) (UniProt Q61188)", "assay": "Inhibition of EZH2 in mouse B16-F1 migrating cells assessed as fold change in H3K27me3-buffered regulated Rnf145-mRNA expression at 3 uM measured by […] analysis relative to control cells", "summary_of_the_method": "as §1"}, "[21]": {"target": "Histone-lysine N-methyltransferase EZH2 (Mus musculus) (UniProt Q61188)", "assay": "Inhibition of EZH2 in mouse B16-F1 migrating cells assessed as fold change in H3K27me3-buffered regulated Rev3l-mRNA expression at 3 uM measured by ChIP-seq analysis relative to control cells", "summary_of_the_method": "as §2"}, "[22]": {"target": "Histone-lysine N-methyltransferase EZH2 (Mus musculus) (UniProt Q61188)", "assay": "Inhibition of EZH2 in mouse B16-F1 migrating cells assessed as fold change in H3K27me3-buffered regulated Rassf1-mRNA expression at 3 uM measured by […] analysis relative to control cells", "summary_of_the_method": "as §2"}, "[23]": {"target": "Histone-lysine N-methyltransferase EZH2 (Mus musculus) (UniProt Q61188)", "assay": "Inhibition of EZH2 in mouse B16-F1 migrating cells assessed as fold change in H3K27me3-buffered regulated Clk1-mRNA expression at 3 uM measured by […] analysis relative to control cells", "summary_of_the_method": "as §2"}, "[24]": {"target": "Histone-lysine N-methyltransferase EZH2 (Mus musculus) (UniProt Q61188)", "assay": "Inhibition of EZH2 in mouse B16-F1 migrating cells assessed as fold change in H3K27me3-buffered regulated Lrp4-mRNA expression at 3 uM measured by […] analysis relative to control cells", "summary_of_the_method": "as §2"}},
  "data": [
    {"smiles": "OC[C@H]1O[C@@H](n2cnc3cc(Cl)c(Cl)cc32)[C@H](O)[C@@H]1O", "values": [
      {"measurement": "log2FC", "setting": "[1]", "result": 0.43},
      {"measurement": "log2FC", "setting": "[2]", "result": 0.7},
      {"measurement": "log2FC", "setting": "[3]", "result": -0.71},
      {"measurement": "log2FC", "setting": "[4]", "result": -0.68},
      {"measurement": "log2FC", "setting": "[5]", "result": 0.39},
      {"measurement": "log2FC", "setting": "[6]", "result": -0.51},
      {"measurement": "log2FC", "setting": "[7]", "result": -0.48},
      {"measurement": "log2FC", "setting": "[8]", "result": 0.46},
      {"measurement": "log2FC", "setting": "[9]", "result": -0.83},
      {"measurement": "log2FC", "setting": "[10]", "result": 0.93}
    ]},
    {"smiles": "CCCc1cc(C)[nH]c(=O)c1CNC(=O)c1cc(-c2ccnc(N3CCN(C)CC3)c2)cc2c1cnn2C(C)C", "values": [
      {"measurement": "log2FC", "setting": "[11]", "result": 0.4},
      {"measurement": "log2FC", "setting": "[12]", "result": 0.38},
      {"measurement": "log2FC", "setting": "[13]", "result": -0.86},
      {"measurement": "log2FC", "setting": "[14]", "result": -0.5},
      {"measurement": "log2FC", "setting": "[15]", "result": -0.43},
      {"measurement": "log2FC", "setting": "[16]", "result": -0.44},
      {"measurement": "log2FC", "setting": "[17]", "result": 0.47},
      {"measurement": "log2FC", "setting": "[18]", "result": -0.42},
      {"measurement": "log2FC", "setting": "[19]", "result": -0.62},
      {"measurement": "log2FC", "setting": "[20]", "result": -0.49},
      {"measurement": "log2FC", "setting": "[21]", "result": -0.47},
      {"measurement": "log2FC", "setting": "[22]", "result": -0.52},
      {"measurement": "log2FC", "setting": "[23]", "result": -0.75},
      {"measurement": "log2FC", "setting": "[24]", "result": -0.39}
    ]}
  ]
}
